Results from different studies.
Organism: Staphylococcus aureus
Read-out: microbial growth

CCCCCCC#Cc1cncc(-c2nnc(SCc3ccc([N+](=O)[O-])o3)n2CCCN)c1
MIC (broth dilution; MRSA): > 64 mg/L

Brc1ccc2nc(SCc3ccccc3)c(CNCCC3CCN(C4CCCC4)CC3)cc2c1
MIC (broth dilution): 32 mg/L

C=C[C@]1(C)C[C@@H](OC(=O)CS[C@@H]2C[C@H]3CC[C@@H](C2)N3C)[C@]2(C)[C@H](C)CC[C@]3(CCC(=O)[C@H]32)[C@@H](C)[C@@H]1O
MIC (agar dilution; ATCC29213): 0.0625 mg/L

Cc1ccc2[nH]nc(-c3nnc(Nc4ccc(C)c(C)c4)s3)c2c1
MIC (ATCC29213): 94.2 mg/L

CCCCCCC#Cc1cncc(-c2nnc(SCc3ccc(Cl)cc3)n2CCCN)c1
MIC (broth dilution; ATCC29213): 8 mg/L

N[C@@H](Cc1c[nH]c2ccc(Cl)cc12)C(=O)O
MIC (NEWMAN; 18 h): 200 µM

[H]/N=C(/N)N[C@H]1[C@H](O)[C@@H](O)[C@H](O[C@@H]2O[C@@H](C)[C@](O)(C=O)[C@H]2O[C@@H]2O[C@@H](CO)[C@H](O)[C@@H](O)[C@@H]2NC)[C@@H](N/C(N)=N\[H])[C@@H]1O
MIC (broth dilution; ATCC6538): 15 mg/L

CC1(C)S[C@@H]2[C@H](NC(=O)[C@H](N)c3ccc(O)cc3)C(=O)N2[C@H]1C(=O)O
MIC (broth dilution; ATCCBAA44 BAA44): 64 mg/L

CCCCCCC#Cc1cncc(-c2nnc(SCc3cc(C(F)(F)F)cc(C(F)(F)F)c3)n2CCCN)c1
MIC (broth dilution; ATCC29213): 4 mg/L

CC(=O)NC[C@H]1CN(c2ccc(N3CCOCC3)c(F)c2)C(=O)O1
MIC (agar dilution; ATCC43300): 2 mg/L

CCCCCCCCCCCC[N+](C)(C)Cc1ccccc1
MIC (MRSA USA300; drug-resistant strain): 8 µM

CCCCCCC#Cc1cncc(-c2nnc(SCc3cc([N+](=O)[O-])cc([N+](=O)[O-])c3)n2CCOC2OC(CN)C(O)C2O)c1 (stereo not drawn)
MIC (broth dilution; MRSA): > 64 mg/L

CN[C@H](CC(C)C)C(=O)N[C@H]1C(=O)N[C@@H](CC(N)=O)C(=O)N[C@H]2C(=O)N[C@H]3C(=O)N[C@H](C(=O)N[C@H](C(=O)O)c4cc(O)cc(O)c4-c4cc3ccc4O)[C@H](O)c3ccc(c(Cl)c3)Oc3cc2cc(c3O[C@@H]2O[C@H](CO)[C@@H](O)[C@H](O)[C@H]2O[C@H]2C[C@](C)(N)[C@H](O)[C@H](C)O2)Oc2ccc(cc2Cl)[C@H]1O
MIC (broth dilution; ATCC29213): 1 mg/L

c1ccc(CSc2nc3ccccc3cc2CNCc2ccc(CN3CCCC3)cc2)cc1
MIC (broth dilution): 64 mg/L

COc1ccc(C=NNC(=O)CSc2nc3c(C)cccc3c(=O)n2-c2ccccc2)cc1OS(C)(=O)=O
MIC (broth dilution): 12.5 mg/L

Cc1ccc2[nH]nc(-c3nnc(Nc4ccc(O)cc4)s3)c2c1
MIC (ATCC29213): 18.3 mg/L

COc1ccc(N2N=C(C(=O)c3ccc(Nc4cnccn4)cc3)SC2=C(C#N)C#N)cc1
MIC (broth dilution; ATCC25923): 3.12 mg/L

CC[C@H]1OC(=O)[C@H](C)[C@@H](O[C@H]2C[C@@](C)(OC)[C@@H](O)[C@H](C)O2)[C@H](C)[C@@H](O[C@@H]2O[C@H](C)C[C@H](N(C)C)[C@H]2O)[C@](C)(O)C[C@@H](C)CN(C)[C@H](C)[C@@H](O)[C@]1(C)O
MIC (broth dilution; ATCCBAA44 BAA44): > 64 mg/L

CNC(C)C1CCC(N)C(OC2C(N)CC(N)C(OC3OCC(C)(O)C(NC)C3O)C2O)O1 (stereo not drawn)
MIC (broth dilution): 2 mg/L

CC(=O)C1=NN(c2ccccc2)C(=C(C#N)C(=O)c2ccc(Nc3cnccn3)cc2)S1
MIC (broth dilution; ATCC25923): 50 mg/L

c1ccc(CSc2nc3ccc(-c4ccccc4)cc3cc2CNCc2ccc(CN3CCCC3)cc2)cc1
MIC (broth dilution): > 128 mg/L

C[C@H]1COc2c(N3CCN(C)CC3)c(F)cc3c(=O)c(C(=O)O)cn1c23
MIC (ATCC29213 MSSA; drug-resistant strain): 0.12 mg/L

COc1c(N2C[C@@H]3CCCN[C@@H]3C2)c(F)cc2c(=O)c(C(=O)O)cn(C3CC3)c12
MIC (agar dilution; ATCC25923): 0.0625 mg/L

CCCCCCCCN=c1ccn(CCCCCCCCCCn2ccc(=NCCCCCCCC)cc2)cc1
MIC (ATCC33591 MRSA; drug-resistant strain): 1 µM

CN[C@H](CC(C)C)C(=O)N[C@H]1C(=O)N[C@@H](CC(N)=O)C(=O)N[C@H]2C(=O)N[C@H]3C(=O)N[C@H](C(=O)N[C@H](C(=O)O)c4cc(O)cc(O)c4-c4cc3ccc4O)[C@H](O)c3ccc(c(Cl)c3)Oc3cc2cc(c3O[C@@H]2O[C@H](CO)[C@@H](O)[C@H](O)[C@H]2O[C@H]2C[C@](C)(N)[C@H](O)[C@H](C)O2)Oc2ccc(cc2Cl)[C@H]1O
MIC (broth dilution; USA300): 1 mg/L

CC[C@H]1OC(=O)[C@H](C)[C@@H](O[C@H]2C[C@@](C)(OC)[C@@H](O)[C@H](C)O2)[C@H](C)[C@@H](O[C@@H]2O[C@H](C)C[C@H](N(C)C)[C@H]2O)[C@](C)(O)C[C@@H](C)/C(=N\OCOCCOC)[C@H](C)[C@@H](O)[C@]1(C)O
MIC (agar dilution; ATCC29213): 4 mg/L

N=c1sc(C(=O)c2ccc(Nc3cnccn3)cc2)nn1-c1ccc([N+](=O)[O-])cc1
MIC (broth dilution; ATCC25923): 3.12 mg/L

CN[C@H](CC(C)C)C(=O)N[C@H]1C(=O)N[C@@H](CC(N)=O)C(=O)N[C@H]2C(=O)N[C@H]3C(=O)N[C@H](C(=O)N[C@H](C(=O)O)c4cc(O)cc(O)c4-c4cc3ccc4O)[C@H](O)c3ccc(c(Cl)c3)Oc3cc2cc(c3O[C@@H]2O[C@H](CO)[C@@H](O)[C@H](O)[C@H]2O[C@H]2C[C@](C)(N)[C@H](O)[C@H](C)O2)Oc2ccc(cc2Cl)[C@H]1O
MIC (agar dilution; ATCC43300): 2 mg/L

Cc1ccc2[nH]nc(-c3nnc(Nc4ccc(Br)cc4)s3)c2c1
MIC (ATCC29213): 154 mg/L

CCN1CCC(CCNCc2cc3cc(Br)ccc3nc2SCc2ccccc2)CC1
MIC (broth dilution): 32 mg/L

Cc1ccc2[nH]nc(-c3nnc(Nc4ccc(Cl)c(Cl)c4)s3)c2c1
MIC (ATCC29213): 97.5 mg/L

Brc1ccc2nc(SCc3ccccc3)c(CNCc3ccc(CN4CCCC4)cc3)cc2c1
MIC (broth dilution): 32 mg/L

COc1c(N2C[C@@H]3CCCN[C@@H]3C2)c(F)cc2c(=O)c(C(=O)O)cn(C3CC3)c12
MIC (broth dilution; ATCC33591 MRSA): 0.125 mg/L

[H]/N=C(\N/C(=N/[H])NCCCCCCNC(=N)NC(=N)Nc1ccc(Cl)cc1)Nc1ccc(Cl)cc1
MIC (ATCC33591 MRSA; drug-resistant strain): 1 µM

O=C(O)c1cn(C2CC2)c2cc(N3CCNCC3)c(F)cc2c1=O
MIC (broth dilution; ATCC25923; 16 h): 6.25 µM

CC1(C)S[C@@H]2[C@H](NC(=O)[C@H](N)c3ccccc3)C(=O)N2[C@H]1C(=O)O
MIC (agar dilution; ATCC29213): 16 mg/L

CCCCCCC#Cc1cncc(-c2nnc(SCc3cc([N+](=O)[O-])cc([N+](=O)[O-])c3)n2CCCN)c1
MIC (broth dilution; MRSA): 8 to 16 mg/L

CCC[C@@H]1C[C@@H](C(=O)N[C@@H]([C@H]2O[C@H](SC)[C@H](O)[C@@H](O)[C@H]2O)[C@@H](C)O)N(C)C1
MIC (broth dilution; ATCCBAA44 BAA44): > 64 mg/L

CC1(C)S[C@@H]2[C@H](NC(=O)[C@H](N)c3ccccc3)C(=O)N2[C@H]1C(=O)O
MIC (broth dilution; MRSA): 345 µM
